Screening data: PubChem BioAssay, The Scripps Research Institute Molecular Screening Center
CHO parental Ca: signal in parental CHO cells, OX1R antagonist counter-screen | parental CHO-K1, ATP-induced calcium, Fluo-8 fluorescence | inhibition, % at 5.6 µM | 330,000 compounds, 0.63% hits;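 active = inhibition above that plate's mean sample inhibition plus 3 SD, cut at about 26% in these data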;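 note: 0% = ATP-challenged DMSO wells and 100% = DMSO wells without ATP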
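test system = CHO parental line | reagent = ATP stimulus | measured by = intracellular calcium via Fluo-8 no-wash fluorescent dye | control set = ATP and no-ATP DMSO wells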
GalR3 antagonist: antagonists of human GalR3 | O60755 | inhibition, % at 3 µM | 360,000 compounds, 0.44% hits | AID 651719 | HEK293 GalR3-CNG cAMP membrane potential fluorescence; galR3 body fused to GalR1 C-terminus;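 active = inhibition above the screen-wide average plus 3 SD, cut at about 13% in these data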;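 note: forskolin and galanin both at EC90 stimulate the cells; cAMP rise reported by CNG channel membrane potential dye signal; 0% = forskolin plus galanin with DMSO and 100% = forskolin alone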
Target sequence (O60755 1-299 limits assumed): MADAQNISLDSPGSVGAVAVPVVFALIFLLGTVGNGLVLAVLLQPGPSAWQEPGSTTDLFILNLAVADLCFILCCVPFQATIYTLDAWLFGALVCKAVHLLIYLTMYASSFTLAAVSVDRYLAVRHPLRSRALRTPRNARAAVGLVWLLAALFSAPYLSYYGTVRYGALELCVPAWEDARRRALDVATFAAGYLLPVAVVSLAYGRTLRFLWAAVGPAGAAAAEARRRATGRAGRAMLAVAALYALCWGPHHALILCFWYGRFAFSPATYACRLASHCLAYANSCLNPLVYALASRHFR
TAAR1 antagonist: human TAAR1 antagonism. Q96RJ0. CHO RD-HGA16 TAAR1, Fluo-8 calcium fluorescence, antagonist. inhibition, % at 3 µM. 360,000 compounds, 1.5% hits;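 active = inhibition above a per-plate cutoff, the mean inhibition of test compounds on that plate plus 3 SD, cut at about 49% in these data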;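 note: 0% = DMSO plus EC80 beta-PEA response and 100% = DMSO alone without agonist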
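System: RD-HGA16 CHO cells with stable hTAAR1 and Gα16 | Probe or stimulus: EC80 β-phenethylamine stimulus | Dosing: 3 µM, single point | Times: Dye loading 75 min at 37 °C, then 30 min room temperature | Measured by: Fluo-8 calcium-sensitive fluorescence | Read-out basis: % inhibition of agonist calcium response | Replicates: n of 1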
TAAR1 ag: agonists of human TAAR1; 360,000 compounds, 0.99% hits; activation, % at 3 µM; CHO RD-HGA16 TAAR1, Fluo-8 calcium fluorescence; vehicle wells 0%, saturating PEA agonist 100%;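 active = activation above the mean activation of all test compounds in the run plus 3 SD, cut at about 38% in these data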
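System: CHO-derived RD-HGA16 cells with stable Gα16 and human TAAR1. Times: 17-24 h plating, Fluo-8 75 min 37 °C, 30 min RT. Measured by: calcium-sensitive Fluo-8 signal, excitation 470-495, emission 515-575 nm. Read-out basis: % activation relative to PEA EC100 response. Control set: DMSO and PEA EC100. Repeats: no replicates (n 1).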
OX1R antag-1: antagonists of human orexin 1 receptor (OX1R) | O43613 | OX1R-expressing cells, FRET antagonist read-out | inhibition, % at 6.6 µM | 330,000 compounds, 1.8% hits; in the data active = inhibition mostly above about 38%, no sharp cut-off; inactive = mostly below about 40%;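 note: 0% = agonist challenge alone and 100% = reference antagonist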
OX1R antag-2: blocks the human orexin 1 receptor; O43613; CHO/OX1R cells, Fluo-8 calcium fluorescence, orexin A; 330,000 compounds, 0.43% hits; AID 434989; inhibition, % at 5 µM;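 active = inhibition above its plate's threshold, mean inhibition of all tested compounds on the plate plus 3 SD, cut at about 37% in these data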;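 note: 0% = orexin A challenge wells and 100% = SB-334867-A antagonist wells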
GalR3 conf: confirmation of human galanin receptor 3 antagonists. shares compounds with GalR3 antagonist. HEK293 GalR3 CNG cAMP biosensor, membrane potential fluorescence; galR3 fused to GalR1 carboxy tail; challenged with forskolin and galanin at EC90. inhibition, % at 3 µM. 1,600 compounds, 59% hits. AID 652245;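 active = inhibition above the primary screen's cutoff, the mean inhibition of all screened compounds plus 3 SD, cut at about 13% in these data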;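 note: 0% = forskolin plus galanin and 100% = forskolin alone with DMSO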
HEK-CNG parental: parental cell agonism counter-screen for GalR3 antagonists; shares compounds with GalR3 antagonist; HEK293-CNG parental cells, cAMP membrane potential fluorescence; normalised: DMSO wells 0%, forskolin wells 100%; activation, % at 3 µM; 1,600 compounds, 10% hits; in the data active = activation above about 1.3%
* = called active by the depositor; . = no result given. Most compounds without a hit are left out; they make up all but 4.2% or so of the library.

SMILES	CHO parental Ca	GalR3 antagonist	TAAR1 antagonist	TAAR1 ag	OX1R antag-1	OX1R antag-2	GalR3 conf	HEK-CNG parental
COC(=O)c1ccc(C2=NOC(C)(c3sc(-c4ccccc4)nc3C)C2)cc1 (stereo not drawn)	-26	.	3	15	18	-23	32*	1.5*
C=CCNC(=O)c1ccc2c(=O)n(Cc3ccccc3OC)c(=S)[nH]c2c1	-9	-10	7	2	-5	-18	.	.
CC(OC(=O)CN1C(=O)NC(C)(C)C1=O)C(=O)c1ccccc1 (stereo not drawn)	-11	-4	14	0	2	-2	.	.
COc1ccc(/C=C/C(=O)c2cc3cccc(OC)c3oc2=O)cc1	-8	24*	-31	0	1	0	9	0
O=C(NCCCl)NNc1c(Cl)cc(Cl)cc1Cl	-5	26*	-1	5	10	-4	13*	0
O=C(N/N=C/C(Cl)=C/c1ccccc1)c1ccco1	-2	7	-5	2	25	-1	.	.
Nc1c(C(=O)N2CCCCC2)sc(=S)n1-c1ccccc1	-4	-4	5	13	5	-13	.	.
Oc1ccc(Nc2nc(NCC3CCCO3)c3ccccc3n2)cc1 (stereo not drawn)	.	-4	1	14	.	.	.	.
O=C(Cn1nc(-c2ccccc2)c2ccccc2c1=O)Nc1ccc(O)cc1	4	14*	-10	-1	8	-10	1	-1
COc1cccc(S(=O)(=O)NCc2ccc(C(=O)Nc3ccc(Cl)c(Cl)c3)cc2)c1	42*	17*	32	8	47	35	55*	-2
CN(C)c1c2ccccc2nc2c(F)c(F)c(F)c(F)c12	-10	.	.	.	21	-7	.	.
COc1ccc(NC(=O)Nc2nc(C(N)C3CCCCC3)cs2)cc1 (stereo not drawn)	.	-3	9	11	.	.	.	.
NS(=O)(=O)c1ccc(NC(=O)C2CCCN(S(=O)(=O)c3ccc(F)cc3)C2)cc1 (stereo not drawn)	-4	-5	-10	9	10	-1	.	.
CCn1nc(C)c(CNC(=O)c2ccc(OC3CCN(Cc4ccccn4)CC3)cc2)c1C	.	97*	-28	2	.	.	103*	0
O=C(NCc1ccccc1)c1cc[n+](CC(=O)c2cccs2)cc1	5	13*	-7	4	21	-16	-1	0
CCCN(CC(=O)Nc1ccccc1C)C(=O)c1ccc(S(=O)(=O)N2CCCCCC2)cc1	-16	3	-23	0	4	-21	.	.
CC1(c2nnnn2-c2ccc3c(c2)OCCO3)CCC(=O)N1CCCN1CCOCC1 (stereo not drawn)	.	-6	-2	0	.	.	.	.
Cc1ccc(OCC(O)CN2CC3(C)CC2CC(C)(C)C3)cc1 (stereo not drawn)	-26	-5	-5	6	5	-33	.	.
COCCn1c(SCC(=O)N2CCCCC2)nc2ccccc2c1=O	-21	-7	2	1	5	-16	.	.
CCOc1ccc(C(=O)Nc2ccccc2CC)cc1[N+](=O)[O-]	-9	5	15	0	1	-18	.	.
COCC(C)n1c(C)cc(C(=O)COC(=O)c2ccc3c(c2)NC(=O)CS3)c1C (stereo not drawn)	-8	17*	37	16	16	-14	10	0
O=C(Nc1ccncc1)c1cccc(S(=O)(=O)N2CCc3ccccc32)c1	59*	76*	4	5	48*	48*	46*	0
CCCc1[nH]nc2c1C(c1ccc(OC)c(CSC3=NCCS3)c1)C(C#N)=C(N)O2 (stereo not drawn)	-26	20*	-14	16	14	-33	3	1
Cc1cccn2c(=O)c3cc(C(=O)NCc4ccco4)c(=N)n(C4CCCCC4)c3nc12	-25	.	.	.	35	-16	.	.
